Screens as filed in PubChem.
This is a sample that favours compounds with a hit; in the whole collection about 3.1% have one here.
hERG rescue: shields human hERG channel from block by proarrhythmic agents; Q12809; AID 1511; CHO-hERG, FluxOR thallium flux, dofetilide IC70 present; 310,000 compounds, 0.51% hits; activation (rescue from dofetilide block), less the hit threshold, % at 10 µM;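 active = activation above the mean of controls blocked by dofetilide plus 5 SD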;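 also: thallium influx through hERG after potassium depolarization seen as dye fluorescence rise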
KCNQ1 block: inhibitors of human KCNQ1 potassium channel. CHO-K1 KCNQ1, FluxOR thallium flux fluorescence; hits give high values. B-score at 10 µM. 310,000 compounds, 1.3% hits. AID 2642;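 active = compounds whose thallium flux B-score, printed positive for inhibition, exceeds three library SD while starting fluorescence stays within three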;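 also: channel opened by potassium depolarization with thallium stimulus after 20 min compound exposure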
Target sequence (P51787 whole entry, looked up): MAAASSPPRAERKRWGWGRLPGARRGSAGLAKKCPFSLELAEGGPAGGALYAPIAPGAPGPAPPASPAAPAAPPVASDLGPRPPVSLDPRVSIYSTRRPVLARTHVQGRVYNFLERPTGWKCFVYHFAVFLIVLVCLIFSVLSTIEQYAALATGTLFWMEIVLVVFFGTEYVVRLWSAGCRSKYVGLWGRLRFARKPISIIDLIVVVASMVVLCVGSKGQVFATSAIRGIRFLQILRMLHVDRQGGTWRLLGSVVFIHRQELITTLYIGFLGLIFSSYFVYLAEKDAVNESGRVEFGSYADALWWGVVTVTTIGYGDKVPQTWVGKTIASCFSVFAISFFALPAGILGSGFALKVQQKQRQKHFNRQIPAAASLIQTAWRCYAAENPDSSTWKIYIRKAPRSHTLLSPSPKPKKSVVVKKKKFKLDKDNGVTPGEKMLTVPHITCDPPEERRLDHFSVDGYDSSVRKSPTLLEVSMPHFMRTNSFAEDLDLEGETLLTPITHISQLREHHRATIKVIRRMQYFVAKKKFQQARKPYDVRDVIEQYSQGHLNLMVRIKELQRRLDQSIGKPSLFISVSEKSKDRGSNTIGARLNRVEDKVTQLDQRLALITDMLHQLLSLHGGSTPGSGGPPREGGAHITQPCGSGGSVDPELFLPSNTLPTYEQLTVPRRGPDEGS
KCNQ1 pot: human KCNQ1 channel potentiation or activation. 310,000 compounds, 0.35% hits. P51787. B-score at 10 µM. AID 2648. CHO-K1 KCNQ1, thallium flux FluxOR fluorescence; hits give high values;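 active = fluorescence ratio B-score, a plate-corrected score, at least three library SD, with initial intensity B-score within 5 SD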
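Doses: Single concentration per compound, DMSO matched to controls | Test system: KCNQ1-transfected CHO-K1 cells | Timing: 90 min dye loading and 20 min compound exposure, both at room temperature | Measured by: Kinetic FluxOR thallium fluorescence, 10-s 1-Hz baseline, 110-s post-stimulus read | Medium: Assay buffer with matched DMSO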
KCNK3 inh: human KCNK3 channel inhibition, primary screen; O14649; 340,000 compounds, 0.84% hits; B-score at 10 µM; CHO-KCNK3 thallium flux, FluxOR fluorescence; hits give low values;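 active = B-score under library mean minus 4 SD, starting fluorescence ratio at most library mean plus 5 SD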;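 also: more negative B-score means stronger inhibition of thallium flux through KCNK3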
KCNK9 inh: inhibitors of human KCNK9 two-pore domain potassium channel; 310,000 compounds, 1.2% hits; Q9NPC2; B-score at 10 µM; HEK293 KCNK9, FluxOR thallium flux fluorescence; hits give low values;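 active = ratio B-score over 3 SD below the library mean, with starting fluorescence within 5 SD of its mean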;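 also: negative B-score means less thallium flux so channel inhibition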
KCNK9 inh conf: human KCNK9 inhibitor confirmation; shares compounds with KCNK9 inh; HEK293 KCNK9 cells, FluxOR thallium flux fluorescence; inhibition, % at 10 µM; 4,900 compounds, 43% hits;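 active = thallium signal inhibited by more than 5 SD of the compound-free buffer control wells, on both duplicate plates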;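 also: 0% = assay buffer control wells without compound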
Kir2-1 spec: selectivity of KCNK9 modulators against mouse Kir2.1; shares compounds with KCNK9 inh; Kir2.1 cells, FluxOR thallium flux fluorescence; inhibition, % at 10 µM; 4,900 compounds, 4% hits; AID 492993;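 active = thallium signal drop more than 5 SD beyond the mean of the no-compound control wells, seen in both duplicate plates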;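 also: signal is fluorescence rise after thallium addition divided by baseline fluorescence; plate controls were assay buffer only for no effect and full block by chlorpromazine control for full effect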
KCNK9 uninduced: second counter-screen for KCNK9 modulators: effect in non-induced cells | shares compounds with KCNK9 inh | non-induced KCNK9-HEK293, FluxOR thallium flux | 4,900 compounds, 40% hits | inhibition, % at 10 µM;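 active = thallium signal drop beyond 5 SD of the untreated control mean, on both duplicate plates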;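 also: plate controls were buffer only IC0 wells for no effect and SID17386958 at its maximal inhibitory level for full effect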
Numbers without * were called inactive; i = inactive; x = not tested or not shown; ! = not active in a repeat.

SMILES	hERG rescue	KCNQ1 block	KCNQ1 pot	KCNK3 inh	KCNK9 inh	KCNK9 inh conf	Kir2-1 spec	KCNK9 uninduced
Cc1nc(N2CCN(c3ccccn3)CC2)c2c(C)c(C(=O)Nc3ccccc3F)sc2n1	-14	i	i	i	i	x	x	x
CC1=NN(c2ccc(Cl)c(C(=O)O)c2)C(=O)/C1=C\c1ccc(-c2ccc(C(=O)O)cc2)o1	-9	i	i	i	i	x	x	x
CCOC(=O)c1nn(-c2cccc(Cl)c2)c2nc(Nc3ccccc3)cc(=O)n12	-6	i	i	i	i	x	x	x
COc1ccc(OC)c(S(=O)(=O)NC2CCCCNC2=O)c1 (centres undefined)	-6	i	i	i	i	x	x	x
Cc1ccc(Cl)cc1NC1=C/C(=N\S(=O)(=O)c2cccs2)c2ccccc2C1=O	-2	i	i	-10*!	-8.3*	26%*	i	i
CCN(CC)CCn1c(SCC(=O)Nc2cccc(OC)c2)nc2c(sc3ccccc32)c1=O	-21	i	i	i	-12*	48%*	i	32%*
CC(C)(c1cc(Br)c(O)c(Br)c1)c1cc(Br)c(O)c(Br)c1	x	x	x	i	x	x	x	x
O=C(O)CN1C(=O)/C(=C\c2cc([N+](=O)[O-])ccc2OCc2ccccc2Cl)SC1=S	-5	i	i	i	i	i	i	i
CN1C(=O)/C(=C/c2ccc(O)c([N+](=O)[O-])c2)N(C)C1=S	-5	i	i	i	i	x	x	x
COCCCNC(=O)Cn1ccc(N)nc1=O	x	x	x	i	x	x	x	x
COc1ccc(CCCc2nnc(SCC(=O)NN)o2)c(C)c1	-2	i	i	i	i	x	x	x
C[C@@H]1CN(C(=O)c2nc3ccc(Cl)cn3c2CNCC[C@@H]2C[C@@H]3C=C[C@H]2C3)C[C@H](C)O1	-7	i	i	i	i	x	x	x
CC(C)=C1C(=O)NN(c2ccc(F)c(Cl)c2)C1=O	1	i	i	i	i	x	x	x
CN1N=C2c3ccccc3CCC2C1c1ccc(C(F)(F)F)cc1 (centres undefined)	-4	i	i	x	i	x	x	x
CC(C)n1nc(C(=O)NNC(=O)c2ccc(OC(F)F)cc2)c2ccccc2c1=O	x	x	x	i	x	x	x	x
Cc1ccccc1Oc1cccc(C(=O)/C(C#N)=C/N(C)C)c1	-3	i	i	i	i	x	x	x
Clc1ccc(-c2csc3ncnc(Cl)c23)cc1	-5	i	i	i	i	x	x	x
O=C(NCCCN1CCOCC1)C1CCN(S(=O)(=O)c2cccc(C(F)(F)F)c2)CC1	x	x	x	i	x	x	x	x
CCOc1cc(CN2CCCC(C(=O)c3cccc(C(F)(F)F)c3)C2)ccc1O (centres undefined)	-20	i	i	i	i	i	i	i
COc1ccc(/C=C/C(=O)C2CC2)cc1COc1c(C)cccc1C	-16	8*	i	i	-11*	48%*	i	i
Cc1cc(C)c(C#N)c(SCC(=O)CC(=O)OC(C)C)n1	-8	i	i	i	i	x	x	x
Oc1ccc(N2CCN(Cc3nc4ccccc4[nH]3)CC2)cc1	-9	i	i	i	i	x	x	x
Cc1cc(Br)c(NC(=O)COC(=O)CC2CC3CCC2C3)c(Br)c1 (centres undefined)	x	x	x	i	x	x	x	x
COc1ccc(/C=C/C(=O)Oc2ccc(C)c(C)c2)cc1OC	-6	i	i	i	i	i	i	i
O=C(O)c1cnc(-c2ccccc2)nc1Sc1ccc(Cl)cc1Cl	-3	i	i	i	i	i	i	i
SMILES	hERG rescue	KCNQ1 block	KCNQ1 pot	KCNK3 inh	KCNK9 inh	KCNK9 inh conf	Kir2-1 spec	KCNK9 uninduced
CN(Cc1ccccc1)C(=O)CSc1nc2cc(C(=O)N3CCC(C(N)=O)CC3)ccc2c(=O)n1-c1ccccc1	-7	i	i	x	i	x	x	x
O=C(N/N=C/c1cn(-c2cccs2)nc1-c1ccccc1)c1ccccc1Cl	-2	i	i	i	-10*	51%*	i	i
CCOC(=O)c1ccc(N=c2sc(C(=O)OC)cc(=O)n2Cc2ccco2)cc1	-7	i	i	i	i	i	i	38%*
COc1ccc(N2CCN(C(=O)CSc3nc(C)cs3)CC2)cc1	-10	i	i	i	i	x	x	x
COc1ccc(C(=O)C2CCCN(C(=O)c3cccc(Cl)c3F)C2)cc1OC (centres undefined)	-8	i	i	i	i	i	i	i
COc1nnc(-c2ccc(C)c(S(=O)(=O)NCC3CCCO3)c2)c2ccccc12 (centres undefined)	-8	i	i	i	i	x	x	x
COc1ccc(/C=C(/CC(=O)NCc2ccc(Cl)cc2)c2nc3ccccc3s2)cc1	-6	i	i	i	-19*	66%*	i	46%*
CCCCOc1cccc(C(=O)NC(=S)Nc2cccc(C(F)(F)F)c2)c1	-5	i	i	i	i	i	i	i
Cc1ccc(C)c(CSc2nnc(-c3cccs3)n2Cc2ccco2)c1	-13	i	i	i	-12*	36%*	61%*	42%*
NC(=O)c1sc(-c2ccsc2)cc1NS(=O)(=O)c1ccc(C(F)(F)F)cc1	-14	i	i	i	i	i	i	i
CCN=c1scc(-c2ccco2)n1/N=C/c1ccc(OC)c(O)c1	-18	i	i	i	i	i	i	i
COc1ccc(COc2ccsc2C(=O)Nc2ccc(Cl)cc2)cc1	-11	i	i	i	-9*	44%*	i	26%*
Cc1noc(C)c1NC(=O)Nc1ccc2c(c1)C(=O)N([C@@H](C)CO)C[C@@H](C)[C@@H](CN(C)Cc1ccc3c(c1)OCO3)O2	x	x	x	i	x	x	x	x
Cc1cc(C)c(C(=O)NC2CCCc3c2cnn3-c2cccc(C)c2C)o1 (centres undefined)	-8	i	i	i	i	x	x	x
Cc1cc(C)cc(NC(=S)NCc2ccc3[nH]c4c(c3c2)CCCC4)c1	-16	i	i	i	i	i	i	i
C[C@H](NC(=O)c1nc[nH]c1C(=O)N[C@@H](CCCCNC(=O)OC(C)(C)C)C(=O)OC(C)(C)C)c1ccccc1	-9	i	i	i	-11*	i	i	29%*
